UPR XBP1 act: activators of adaptive arm of unfolded protein response (XBP1) | CHO-XBP1 luciferase reporter, IRE1-XBP1 UPR activation, luminescence; percent of tunicamycin response, DMSO as zero | activation, % at 20 µM | hit rate 0.33% among 330,000 | AID 463104;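 active means versus positive control, 20 µM dose yields 30% or more activation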
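Material: CHO-XBP1 cells stably carrying IRE1-XBP1-driven luciferase reporter | Medium: F12 with 10% serum | Compound dosing: 20 µM single concentration, DMSO 1% | Incubation: Overnight seeding at 37 °C, 6 h compound treatment at 37 °C | Detection: Steady-Glo luminescence read | Read-out basis: % activation of reporter signal versus tunicamycin and DMSO controls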
697 NFkB inh: lowers PMA/ionomycin-induced NF-kB signal in 697 B cells. inhibition, % at 4 µM. 697 B-cell NF-kB luciferase reporter, 16 h. hit rate 0.33% among 330,000; in the data active means inhibition above about 35%
UPR CHOP act: activators of apoptotic arm of unfolded protein response (CHOP); activation, % at 10 µM; CHO-CHOP luciferase reporter, UPR activation, luminescence; percent of tunicamycin response over DMSO baseline; hit rate 0.34% among 330,000;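 active means at 10 µM dose, activation of 40% or more, normalized to positive control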
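Dosing – one dose, 10 µM in 0.5% DMSO · System – CHO-CHOP cells, stable luciferase reporter of PERK-eIF2a-CHOP signalling · Input – 500 cells/well · Control set – tunicamycin 10 µg/mL final as positive, DMSO-only wells as negative · Timing – 6 h compound treatment, 37 °C · Measure – % activation vs tunicamycin · Technique – luminescence read with Steady-Glo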
Jurkat NFkB inh: lowers PMA/ionomycin-induced NF-kB signal in Jurkat cells; PMA/ionomycin-induced NF-kB luciferase reporter, luminescence; inhibition, % at 4 µM; hit rate 0.53% among 330,000; AID 435003; in the data active means inhibition above about 50%
CHOP inh: blocks CHOP induction under ER stress; CHO-K1 CHOP-promoter luciferase, tunicamycin-induced, 15-18 h; inhibition, % at 10 µM; hit rate 3.8% among 220,000; AID 2732;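 active means compounds that reduced the stress-induced luciferase reporter signal by more than about 70% of percent inhibition, limit read from the data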
Of the large screens only hits and unclear results are named; the others gave an inactive call. The entries come from a sample that favours hits as a whole.

COc1ccc(-c2nnc3c4ccccc4c(C)nn23)cc1S(=O)(=O)N1CCN(CCO)CC1	none
NNC(=O)c1n[nH]c2c1CC(C1CCCCC1)CC2 (centres undefined)	none (no result: CHOP inh)
CC(OC(=O)/C=C/c1ccccc1Cl)C(=O)NC1CCCCC1C (centres undefined)	none (no result: CHOP inh)
O=C1c2oc3ccccc3c(=O)c2C(c2cccs2)N1CCCN1CCOCC1 (centres undefined)	CHOP inh 80
O=C(CSc1nnnn1-c1cccnc1)Nc1ccccc1F	none (no result: CHOP inh)
COc1ccc(-c2ccc3c(c2)S(=O)(=O)c2cccc(C(=O)NCc4cc(C)oc4C(F)(F)F)c2C3=O)cc1OC	none (no result: CHOP inh)
O=C(CCc1ccccc1)Nc1nnc(-c2ccc3c(c2)CCCC3)o1	CHOP inh 94
CCN(CC(=O)Nc1ccc2c(c1)OCCO2)C(=O)c1cccc(OCC(C)C)c1	none (no result: CHOP inh)
CCOC(=O)CC1C(=O)NCCN1C(=O)COc1ccc(C(C)(C)C)cc1 (centres undefined)	none (no result: CHOP inh)
COc1ccc(-c2n(CC(=O)OC3CC(C)CCC3C(C)C)c3ccccc3[n+]2C)cc1 (centres undefined)	CHOP inh 87 (no result: UPR XBP1 act, 697 NFkB inh, UPR CHOP act, Jurkat NFkB inh)
Fc1nc(F)c(F)c(NCCCNc2c(F)c(F)nc(F)c2F)c1F	CHOP inh 88
O=C(NCc1ccc2c(c1)OCO2)Nc1cccc2ccccc12	CHOP inh 86.4
CC(=O)c1ccc(OC(C)C(=O)OCC(=O)NCCc2ccccc2)cc1 (centres undefined)	none (no result: CHOP inh)
COc1ccccc1C(=O)NC(=O)COC(=O)c1cccc(OC(F)F)c1	none (no result: CHOP inh)
CN(C)c1ccc(NC(=O)C(=O)NCCOc2ccccc2)cc1	CHOP inh 70
O=C(CSc1nn(-c2ccccc2)c(=S)s1)Nn1cnnc1	none
COc1ccc2nc(SCC(=O)Nc3ccc4c(c3)OCCO4)[nH]c2c1	CHOP inh 76
CCCCCn1c(CN2CCN(C)CC2)nc2c1c(=O)n(C)c(=O)n2C	none
O=c1cc[nH]c2ccc(Cl)cc12	none
C(=N\Nc1ccc2ccccc2n1)/c1ccc2c(c1)OCCO2	CHOP inh 75
COc1cc(S(=O)(=O)N2CCC(c3nc4ccccc4s3)CC2)ccc1S(=O)(=O)NC1CCCC1	none
Cc1cccc2c1c1ccc3c(c1n2C)C(=O)C=CC3=O	CHOP inh 78 (no result: UPR XBP1 act, 697 NFkB inh, UPR CHOP act, Jurkat NFkB inh)
CCN(CC(O)CON=C1c2ccccc2-c2ccccc21)S(=O)(=O)c1ccc(C)cc1 (centres undefined)	none
O=C(/C=C/Nc1ccccc1O)c1ccco1	none
CC(NS(=O)(=O)/C=C/c1ccccc1)C(=O)O (centres undefined)	CHOP inh 86
Cn1c(SCc2c(Cl)cccc2Cl)nc(C(F)(F)F)cc1=O	CHOP inh 82
C/C(=N\OC(=O)NC(C)C)c1sc(-c2ccc(Cl)cc2)nc1C	none
C=CCN(CC=C)CC(O)Cn1c2ccccc2c2ccccc21 (centres undefined)	none
COc1cccc(-c2cc(C(F)(F)F)nc(N3CCOCC3)n2)c1	CHOP inh 73.6
FC(F)(F)c1cccc(NC(=S)N2CCN(c3ccccc3)CC2)c1	CHOP inh 80
CC(=O)OC1COC(OC2C(O)C(C)OC(OC3C(OC4CCC5(C)C(CCC6(C)C5CC=C5C7CC(C)(C)CCC7(C(=O)O)CCC56C)C4(C)CO)OCC(O)C3O)C2O)C(O)C1OC(C)=O (centres undefined)	CHOP inh 92.5
CCCCOc1ccc(C(C)NC(=O)CCS(=O)(=O)Cc2ccccc2F)cc1 (centres undefined)	CHOP inh 70.7
COc1ccc(NC(=S)N/N=C2/CCCc3c(C)cc(C)cc32)cc1	CHOP inh 77
CCN1CC=C2C(C#N)=C(N)C(C#N)(C#N)C(CCc3ccccc3)C2C1 (centres undefined)	none
O=C(CCCN1C(=O)/C(=C/c2cccs2)SC1=S)NNC(=O)c1ccncc1	none
O=C(Nc1ccccc1)c1nc[nH]c1C(=O)NCCN(CCNC(=O)c1[nH]cnc1C(=O)Nc1ccccc1)CCNC(=O)c1[nH]cnc1C(=O)Nc1ccccc1	none (no result: CHOP inh)
COc1ccccc1OCC(=O)N(Cc1nc(-c2ccc(Cl)cc2)no1)C(C)C	none
O=C(Nc1cccc(C(F)(F)F)c1)Nc1ccc(N2CCCC2)c(S(=O)(=O)Nc2ccccc2Cl)c1	CHOP inh 75.6
O=C(/C=C/c1cccc(Cl)c1)Nc1ncccn1	none
CC(C)(C)C(=O)n1nc(-c2ccccc2)oc1=O	CHOP inh 70
CCN1C(=O)[C@H]2[C@H]3CN=C(SCC4CC4)N3[C@@](CC)(C(=O)OC)[C@H]2C1=O	none (no result: Jurkat NFkB inh, CHOP inh)
CSc1ncc(CN2CCc3c([nH]c4ccccc34)C2c2cccc(O)c2)cn1 (centres undefined)	CHOP inh 86
CSc1ccc(CN(C)C(=O)C23CC4CC(CC(Cl)(C4)C2)C3)cc1	none (no result: CHOP inh)
CCCCNC(=O)CSc1nc2ccccc2c(=O)n1Cc1ccc2c(c1)OCO2	CHOP inh 86
